The source of these data is ChEMBL document CHEMBL1152290, “Bis-pyranobenzoquinones as a new family of reversal agents of the multidrug resistance phenotype mediated by P-glycoprotein in mammalian cells and the protozoan parasite Leishmania” (J Med Chem, 2008).

The test system of series [1] is NIH3T3. The experiment in a line: Intrinsic cytotoxicity against mouse NIH/3T3 cells overexpressing MDR1 at 10 uM after 72 hrs by MTT assay. Format: functional. Particulars: NIH3T3, 72 h. An outline of the steps:
(§1)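 Wild-type or MDR1 NIH-3T3 cells were plated at 3.5×10^3 per well and allowed to attach for 24 h at 37 °C under 5% CO2. Compound was then added at 10 µM and intrinsic cytotoxicity was measured by MTT colorimetric assay. Mean ±SD of three independent experiments performed in triplicate.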

The test system of series [2] is Leishmania tropica. The experiment in a line: Growth inhibition of Leishmania tropica promastigotes expressing MDR1 at 10 uM after 72 hrs by MTT assay in presence of daunorubicin relative to control. The conditions noted are these: for inhibition of growth at 10 µM: MDR1, 72 h, read-out: GI. The series is classed as functional. An outline of the steps: (§2)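 L. tropica promastigotes in log phase were resuspended at 6×10^6 cells/mL in modified RPMI 1640 with 20% heat-inactivated FBS and exposed to compound for 72 h at 28 °C. Viability was read by MTT. The resistant line overexpresses a Pgp-like transporter and is maintained in 150 µM daunorubicin.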
(Formazan colour is commonly taken as a measure of viable cells.)

Series [3] can be described thus: Intrinsic cytotoxicity against wild type mouse NIH/3T3 cells at 10 uM after 72 hrs by MTT assay. Format: cell-based, NIH3T3. The conditions noted are these: wild type NIH/3T3 cells, read-out: INH. The gist of the method:
as §1

Series [4] has as its target Multidrug resistance-associated protein 1 (Homo sapiens, UniProt P33527). The experiment in a line: Inhibition of MRP1 expressed in human 2008 cells assessed as calcein-AM accumulation at 10 uM by spectrofluorimetry. Format: cell-based. Particulars: human, 2008, 10 µM. The gist of the method:
(§3)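 Transfected cell monolayers were incubated 2 h at 37 °C with or without 10 µM compound in DMEM plus 10% HIFBS. Substrates were 5 µM mitoxantrone for HEK293-BCRP (R482) or 2 µM calcein-AM for 2008-MRP1. Cells were washed twice, lysed overnight at 4 °C in the dark in 20 mM Tris-HCl pH 7.4 with 0.2% SDS, and lysate fluorescence was read on a microplate spectrofluorometer.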

The target in series [5] is T1, ATP-dependent translocase ABCB1 (Homo sapiens, UniProt P08183). The experiment in a line: Inhibition of human MDR1 overexpressed in mouse NIH/3T3 cells assessed as daunorubicin accumulation at 10 uM by spectrofluorimetry. Format: cell-based. Particulars: nih3t3, 10 µM. An outline of the steps: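 NIH-3T3 cells transfected with human MDR1-G185 were incubated 2 h at 37 °C with 10 µM daunorubicin, with or without 10 µM compound, in DMEM plus 10% HIFBS. Cells were washed twice, lysed in SDS/Tris buffer pH 7.4 overnight at 4 °C, and read by plate fluorometry. Uptake is expressed relative to wild-type NIH-3T3 accumulation (100%). Three independent experiments, ±SD.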
T1 sequence (P08183 whole entry): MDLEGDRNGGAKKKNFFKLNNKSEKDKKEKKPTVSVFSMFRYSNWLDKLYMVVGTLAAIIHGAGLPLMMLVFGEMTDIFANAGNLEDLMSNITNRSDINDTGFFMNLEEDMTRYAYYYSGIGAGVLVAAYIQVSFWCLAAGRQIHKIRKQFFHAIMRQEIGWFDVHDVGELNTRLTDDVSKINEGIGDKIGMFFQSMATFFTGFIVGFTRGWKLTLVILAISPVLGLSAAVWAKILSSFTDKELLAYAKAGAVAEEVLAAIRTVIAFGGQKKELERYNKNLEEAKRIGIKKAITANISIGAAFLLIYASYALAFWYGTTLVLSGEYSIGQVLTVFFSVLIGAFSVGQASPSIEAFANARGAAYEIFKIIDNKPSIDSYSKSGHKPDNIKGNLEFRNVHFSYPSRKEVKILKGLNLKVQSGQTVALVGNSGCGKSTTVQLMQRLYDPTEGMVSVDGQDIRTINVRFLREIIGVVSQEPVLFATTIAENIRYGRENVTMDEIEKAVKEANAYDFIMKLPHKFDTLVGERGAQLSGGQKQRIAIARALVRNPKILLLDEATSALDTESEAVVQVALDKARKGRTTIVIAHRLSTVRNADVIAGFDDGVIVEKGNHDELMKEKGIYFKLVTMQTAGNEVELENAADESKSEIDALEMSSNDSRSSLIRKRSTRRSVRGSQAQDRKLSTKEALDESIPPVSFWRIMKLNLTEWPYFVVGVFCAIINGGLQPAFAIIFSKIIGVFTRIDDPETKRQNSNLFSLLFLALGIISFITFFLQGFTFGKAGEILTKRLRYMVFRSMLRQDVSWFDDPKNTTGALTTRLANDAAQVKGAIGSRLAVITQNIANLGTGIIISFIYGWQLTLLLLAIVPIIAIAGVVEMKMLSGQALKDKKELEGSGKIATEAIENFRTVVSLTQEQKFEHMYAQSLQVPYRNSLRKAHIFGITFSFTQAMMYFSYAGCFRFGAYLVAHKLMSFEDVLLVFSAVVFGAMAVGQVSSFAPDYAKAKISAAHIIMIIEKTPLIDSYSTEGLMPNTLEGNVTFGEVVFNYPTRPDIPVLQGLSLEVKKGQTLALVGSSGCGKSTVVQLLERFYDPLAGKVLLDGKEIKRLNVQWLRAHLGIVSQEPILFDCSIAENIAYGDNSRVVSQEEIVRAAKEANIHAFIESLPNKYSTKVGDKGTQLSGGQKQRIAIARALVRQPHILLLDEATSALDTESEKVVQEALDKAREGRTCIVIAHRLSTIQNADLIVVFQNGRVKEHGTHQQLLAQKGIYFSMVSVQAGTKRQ

Series [6] concerns the target T2, Broad substrate specificity ATP-binding cassette transporter ABCG2 (Homo sapiens, UniProt Q9UNQ0).
T2 sequence (Q9UNQ0 whole entry): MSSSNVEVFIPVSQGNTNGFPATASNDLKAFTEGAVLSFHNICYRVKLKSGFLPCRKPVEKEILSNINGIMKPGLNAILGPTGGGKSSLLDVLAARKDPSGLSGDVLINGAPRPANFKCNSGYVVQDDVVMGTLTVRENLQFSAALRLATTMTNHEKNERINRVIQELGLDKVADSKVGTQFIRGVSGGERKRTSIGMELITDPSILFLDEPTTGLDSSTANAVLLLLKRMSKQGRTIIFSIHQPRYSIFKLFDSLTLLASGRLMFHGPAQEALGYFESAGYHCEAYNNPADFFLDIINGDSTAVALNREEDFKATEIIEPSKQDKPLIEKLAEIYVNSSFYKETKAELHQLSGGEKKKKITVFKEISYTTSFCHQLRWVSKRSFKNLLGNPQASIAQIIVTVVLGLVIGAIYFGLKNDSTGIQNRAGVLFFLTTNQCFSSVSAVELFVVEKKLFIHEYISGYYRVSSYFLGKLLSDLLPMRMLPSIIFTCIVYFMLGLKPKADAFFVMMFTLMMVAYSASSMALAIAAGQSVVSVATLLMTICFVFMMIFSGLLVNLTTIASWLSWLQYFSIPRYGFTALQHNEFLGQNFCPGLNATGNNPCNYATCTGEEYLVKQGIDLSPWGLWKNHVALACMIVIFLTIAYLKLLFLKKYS
The experiment in a line: Inhibition of BCRP expressed in HEK293 cells assessed as mitoxantrone accumulation at 10 uM by spectrofluorimetry. Particulars: hek293, 10 µM. The series is classed as cell-based. The gist of the method: as §3

The target of series [7] is T1, ATP-dependent translocase ABCB1. The experiment in a line: Inhibition of human MDR1 overexpressed in mouse NIH/3T3 cells assessed as daunorubicin accumulation by flow cytometry. The series is classed as cell-based, NIH3T3. The gist of the method: (§4)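 MDR1 and wild-type NIH-3T3 cells were incubated 0.5 h at 37 °C in DMEM plus 10% HIFBS with 2 µM daunorubicin and varying compound concentrations. Cells were washed, trypsinized, taken up in cold PBS, gated to exclude debris, and FL2 fluorescence was measured. Signals were converted to % Pgp inhibition normalized to wild type and fitted to y = Bmax·x/(Ki + x). Three experiments in triplicate.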

Series [8] shares this target. In words: Inhibition of human MDR1 overexpressed in mouse NIH/3T3 cells assessed as daunorubicin accumulation by flow cytometry relative to control. The conditions noted are these: nih3t3. The series is classed as cell-based. The gist of the method: as §4
In general terms: Flow cytometry measures light scatter and fluorescence of single cells or particles in a stream.

The subject of series [9] is NIH3T3. The experiment in a line: Intrinsic cytotoxicity against mouse NIH/3T3 cells overexpressing MDR1 at 3 uM after 72 hrs by MTT assay. Format: functional. Particulars: NIH3T3, 72 h.
Series [10] can be described thus: Intrinsic cytotoxicity against wild type mouse NIH/3T3 cells at 3 uM after 72 hrs by MTT assay. The conditions noted are these: wild type NIH/3T3 cells.
Series [11] concerns Leishmania tropica. In words: Growth inhibition of wild type Leishmania tropica promastigotes at 10 uM after 72 hrs by MTT assay relative to control. The series is classed as functional. Particulars: read-out: GI. The gist of the method: as §2
Series [12] can be described thus: Intrinsic cytotoxicity against wild type mouse NIH/3T3 cells after 72 hrs by MTT assay. The series is classed as cell-based. Particulars: NIH3T3, 72 h.
Series [13] relates to NIH3T3. In words: Intrinsic cytotoxicity against mouse NIH/3T3 cells overexpressing MDR1 after 72 hrs by MTT assay. Format: functional, cell-based. The conditions noted are these: NIH3T3, 72 h.
Series [14] relates to NIH3T3. In words: Resistance index, ratio of IC50 for mouse NIH/3T3 cells expressing MDR1 to IC50 for wild type mouse NIH/3T3 cells. The gist of the method: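 Cells were plated at 3.5×10^3 per well and attached for 24 h. MDR1 and wild-type NIH-3T3 cells were exposed for 72 h at 37 °C to increasing daunorubicin, with or without 10, 3 or 1 µM modulator. Growth was read by MTT, and IC50 came from four-parameter logistic fits. RI is the IC50 in MDR1 cells divided by the IC50 in wild-type cells. Three independent experiments.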

By inhibition is commonly meant the share of the control response that was lost under treatment. One may read the Ki as the dissociation constant of the complex between target and ligand, obtained from inhibition or displacement. What is called IC50 is the midpoint of a concentration-inhibition curve. A high value points to weaker potency.

The source made the active and inactive calls. The rule behind the calls is not given here.

Chain of Multidrug resistance-associated protein 1 (P33527 whole entry): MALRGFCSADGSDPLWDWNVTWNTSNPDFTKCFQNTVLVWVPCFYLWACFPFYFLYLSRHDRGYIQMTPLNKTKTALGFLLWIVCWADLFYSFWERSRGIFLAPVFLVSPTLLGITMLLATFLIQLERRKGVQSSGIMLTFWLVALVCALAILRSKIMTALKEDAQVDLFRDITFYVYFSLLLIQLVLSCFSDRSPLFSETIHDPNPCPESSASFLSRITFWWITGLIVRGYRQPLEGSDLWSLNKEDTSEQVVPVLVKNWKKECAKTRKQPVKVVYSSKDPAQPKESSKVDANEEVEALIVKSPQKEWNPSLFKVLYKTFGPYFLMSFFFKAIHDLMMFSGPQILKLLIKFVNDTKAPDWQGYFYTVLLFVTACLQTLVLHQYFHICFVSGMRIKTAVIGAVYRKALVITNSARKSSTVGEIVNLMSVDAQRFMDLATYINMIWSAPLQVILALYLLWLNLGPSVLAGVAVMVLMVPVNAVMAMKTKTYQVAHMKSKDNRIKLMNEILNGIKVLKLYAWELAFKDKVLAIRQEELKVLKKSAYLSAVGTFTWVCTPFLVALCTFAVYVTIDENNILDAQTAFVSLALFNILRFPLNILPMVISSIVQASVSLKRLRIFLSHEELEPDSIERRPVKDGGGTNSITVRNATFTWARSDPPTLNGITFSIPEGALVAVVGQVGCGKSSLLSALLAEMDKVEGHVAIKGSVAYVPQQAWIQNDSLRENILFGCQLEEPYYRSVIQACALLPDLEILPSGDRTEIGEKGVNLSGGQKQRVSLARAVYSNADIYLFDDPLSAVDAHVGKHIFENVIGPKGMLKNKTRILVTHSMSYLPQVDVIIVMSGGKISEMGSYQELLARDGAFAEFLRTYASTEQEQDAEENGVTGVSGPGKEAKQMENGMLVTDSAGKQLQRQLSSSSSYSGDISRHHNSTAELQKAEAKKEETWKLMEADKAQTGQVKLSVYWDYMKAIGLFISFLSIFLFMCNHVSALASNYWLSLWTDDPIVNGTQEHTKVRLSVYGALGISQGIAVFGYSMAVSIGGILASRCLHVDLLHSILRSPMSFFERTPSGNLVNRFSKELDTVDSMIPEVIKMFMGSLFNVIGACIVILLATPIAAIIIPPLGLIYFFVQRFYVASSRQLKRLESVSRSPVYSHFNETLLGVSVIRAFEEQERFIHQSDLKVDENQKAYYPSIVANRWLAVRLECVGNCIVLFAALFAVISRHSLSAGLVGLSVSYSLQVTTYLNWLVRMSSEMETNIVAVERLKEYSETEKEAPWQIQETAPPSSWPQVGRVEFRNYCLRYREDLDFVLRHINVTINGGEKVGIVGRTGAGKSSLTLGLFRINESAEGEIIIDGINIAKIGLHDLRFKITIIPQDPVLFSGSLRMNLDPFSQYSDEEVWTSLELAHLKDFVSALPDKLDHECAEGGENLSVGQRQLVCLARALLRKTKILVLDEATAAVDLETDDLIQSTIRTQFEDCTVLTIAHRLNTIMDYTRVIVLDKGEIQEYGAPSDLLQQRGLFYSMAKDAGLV

In the series on NIH3T3 [1], `COc1ccc(CCN(C)CCCC(C#N)(c2ccc(OC)c(OC)c2)C(C)C)cc1OC` (stereo not drawn) registered an inhibition at 10 µM of 11.2%.
For the compound `CC1(C)OC2=C(C(=O)C3=C(C2=O)[C@H]2c4cc(Br)ccc4OC[C@H]2C(C)(C)O3)[C@H]2c3cc(Br)ccc3OC[C@H]21`, the result in the series with Leishmania tropica [2] was inactive.
Take `COc1ccc2c(c1)OC[C@H]1[C@@H]2C2=C(OC1(C)C)C1=C(C(=O)C2=O)[C@@H]2c3ccc(OC)cc3OC[C@@H]2C(C)(C)O1`: the cytotoxicity at 72 h, 10 µM in series [3] is 24.7%. The Activity result is reported as “Not Active” in series [4], “Active” in series [5] and “Not Active” in series [6]. In addition, the inhibition of growth at 10 µM in the series on Leishmania tropica [2] was more than 75%. The same compound registered an inhibition at 10 µM with NIH3T3 [1] of 10.8%. Also, in series [7], the Ki is 1.04 µM. Moreover, the “inhibition (INH)” value in [8] worked out at 112.5%.
`O[C@@H](COc1cccc2ncccc12)CN1CCN([C@@H]2c3ccccc3[C@@H]3[C@H](c4ccccc42)C3(F)F)CC1` [ZOSUQUIDAR] gave an inhibition at 3 µM with NIH3T3 [9] of 3.1%. In series [3], the cytotoxicity at 72 h, 10 µM was 2.4%. The inhibition at 10 µM with NIH3T3 [1] was found to be 3.1%. The cytotoxicity at 72 h, 3 µM in series [10] was 2.4%.
For `COc1ccc2c(c1)OC[C@H]1[C@@H]2C2=C(OC1(C)C)C1=C(C(=O)C2=O)[C@H]2c3ccc(OC)cc3OC[C@H]2C(C)(C)O1`, the cytotoxicity at 72 h, 10 µM in series [3] came to 9.7%. Besides, the Activity result in series [4] is given as “Not Active”; in series [5] it was “Active”; in series [6], “Not Active”. Moreover, in the series with Leishmania tropica [2], the result was inactive. In the series on NIH3T3 [1], this compound gave an inhibition at 10 µM of 3.5%. In series [7], the Ki turned out to be 0.42 µM. Also, the “inhibition (INH)” value in [8] is given as 105.8%.
Regarding `C[C@H]1CC[C@@H]2[C@@H]1C1=C(OC2(C)C)C2=C(C(=O)C1=O)[C@H]1[C@@H](CC[C@@H]1C)C(C)(C)O2`, the inhibition of growth at 10 µM in the series with Leishmania tropica [2] was more than 75%.
As to `CC1(C)OC2=C(C(=O)C(=O)C3=C2OC(C)(C)[C@H]2COc4ccc(Br)cc4[C@@H]32)[C@@H]2c3cc(Br)ccc3OC[C@@H]21`, the figures for the inhibition of growth at 10 µM in the series on Leishmania tropica [2] and in the series on Leishmania tropica [11] were more than 75% and 75%, respectively.
As to `CC1(C)OC2=C(C(=O)C(=O)C3=C2OC(C)(C)[C@H]2COc4c(Br)cc(Br)cc4[C@@H]32)[C@H]2c3cc(Br)cc(Br)c3OC[C@H]21`, the result with Leishmania tropica [2] was inactive.
For `COc1cccc2c1C(=O)c1c(O)c3c(c(O)c1C2=O)C[C@@](O)(C(C)=O)C[C@@H]3O[C@H]1C[C@H](N)[C@H](O)[C@H](C)O1` [DAUNORUBICIN], the figures for the half-maximal inhibitory concentration (IC50) (in series [12]; in the series with NIH3T3 [13]) were 0.044 µM and 1.01 µM, respectively. Further, the “Ratio IC50” value in the series on NIH3T3 [14] was determined as 23.
Turning to `CC1(C)OC2=C(C(=O)C(=O)C3=C2OC(C)(C)[C@H]2COc4ccc(Br)cc4[C@@H]32)[C@H]2c3cc(Br)ccc3OC[C@H]21`, the outcome in the series with Leishmania tropica [2] was inactive.
`CC1(C)OC2=C(C(=O)C(=O)C3=C2OC(C)(C)[C@H]2COc4ccc5ccccc5c4[C@@H]32)[C@@H]2c3c(ccc4ccccc34)OC[C@@H]21`: in the series on Leishmania tropica [2], the inhibition of growth at 10 µM worked out at 100%.
Consider `C[C@@H]1CC[C@@H]2[C@@H](C1)C1=C(OC2(C)C)C(=O)C2=C(OC(C)(C)[C@@H]3CC[C@@H](C)C[C@@H]23)C1=O`, for which the cytotoxicity at 72 h, 10 µM in [3] came out at 0%. Also, the Activity entry is reported as “Not Active” in series [4], “Active” in [5] and “Not Active” in series [6]. The same compound showed an inhibition at 10 µM in the series with NIH3T3 [1] of 18.1%. Besides, in series [7], the Ki is 0.77 µM. Further, the “inhibition (INH)” value in series [8] is reported as 72%.
In the case of `COc1ccc2c(c1)OC[C@@H]1[C@H]2C2=C(OC1(C)C)C(=O)C1=C(OC(C)(C)[C@@H]3COc4cc(OC)ccc4[C@H]13)C2=O`, the cytotoxicity at 72 h, 10 µM in series [3] turned out to be 6.5%. Moreover, the results for the Activity result in [4], in series [5] and in [6] were “Not Active”, “Active” and “Not Active”, respectively. Also, the outcome in the series on Leishmania tropica [2] was inactive. In the series on NIH3T3 [1], the inhibition at 10 µM was 0%. The Ki in [7] came out at 0.51 µM. Besides, the “inhibition (INH)” value in [8] is 104.3%.
In the case of `CC1(C)OC2=C(C(=O)C(=O)C3=C2OC(C)(C)[C@H]2COc4c(Br)cc(Br)cc4[C@@H]32)[C@@H]2c3cc(Br)cc(Br)c3OC[C@@H]21`, the result with Leishmania tropica [2] was inactive.
For the compound `C[C@@H]1CC[C@H]2[C@H](C1)C1=C(OC2(C)C)C2=C(C(=O)C1=O)[C@H]1C[C@@H](C)CC[C@@H]1C(C)(C)O2`, the inhibition of growth at 10 µM in the series on Leishmania tropica [2] was more than 75%.
